Target: Heat shock protein HSP 90-alpha (Homo sapiens, UniProt P07900)
Assay: Binding affinity for human heat shock protein 90 in scintillation proximity assay
How it was run: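 Purified full-length human Hsp90 was used as the target protein. Binding was measured by scintillation proximity assay.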

Structure (SMILES) | Kd [µM]
CO[C@H]1C=CC=C(C)C(=O)Nc2cc(O)c(N3CCC3)c(c2O)C=C(C)C[C@H](OC)[C@H](O)[C@@H](C)/C=C(\C)[C@@H]1OC(=O)NO [Geldanamycin derivative] | > 100
CO[C@H]1C=CC=C(C)C(=O)Nc2cc(O)c(N=CCN(C)C)c(c2O)C[C@@H](C)C[C@H](OC)[C@H](O)[C@@H](C)/C=C(\C)[C@@H]1OC(=O)NCCO [(2-Hydroxy-ethyl)-carbamic acid (4E,6Z)-(13S,14S,17R,19S)-19-(2-dimethylamino-ethylamino)-13-(S)-hydroxy-8,14-dimethoxy-4,12,16-trimethyl-10-(R)-methyl-3,20,22-trioxo-2-aza-bicyclo[16.3.1]docosa-1(21),4,6,10,18-pentaen-9-yl ester] | > 100
CO[C@H]1C=CC=C(C)C(=O)Nc2cc(O)c(N=CCN(C)C)c(c2O)C[C@@H](C)C[C@H](OC)[C@H](O)[C@@H](C)/C=C(\C)[C@@H]1OC(=O)NCC(N)=O [Carbamoylmethyl-carbamic acid (4E,6Z)-(13S,14S,17R,19S)-19-(2-dimethylamino-ethylamino)-13-(S)-hydroxy-8,14-dimethoxy-4,12,16-trimethyl-10-(R)-methyl-3,20,22-trioxo-2-aza-bicyclo[16.3.1]docosa-1(21),4,6,10,18-pentaen-9-yl ester] | > 100
CO[C@H]1C=CC=C(C)C(=O)Nc2cc(O)c(N=CCN(C)C)c(c2O)C[C@@H](C)C[C@H](OC)[C@H](O)[C@@H](C)/C=C(\C)[C@@H]1OC(=O)c1cnc[nH]1 [3H-Imidazole-4-carboxylic acid (E)-(8R,10R,15S,20S)-19-(2-dimethylamino-ethylamino)-13-(S)-hydroxy-8,14-dimethoxy-4,12,16-trimethyl-10-(S)-methyl-3,20,22-trioxo-2-aza-bicyclo[16.3.1]docosa-1(21),4,6,10,18-pentaen-9-yl ester] | > 100
CO[C@H]1C=CC=C(C)C(=O)Nc2cc(O)c(N=CCN(C)C)c(c2O)C[C@@H](C)C[C@H](OC)[C@H](O)[C@@H](C)/C=C(\C)[C@@H]1OC(=O)c1ccc[nH]1 [1H-Pyrrole-2-carboxylic acid (E)-(8R,10R,15S,20S)-19-(2-dimethylamino-ethylamino)-13-(S)-hydroxy-8,14-dimethoxy-4,12,16-trimethyl-10-(S)-methyl-3,20,22-trioxo-2-aza-bicyclo[16.3.1]docosa-1(21),4,6,10,18-pentaen-9-yl ester] | > 100
CO[C@H]1C=CC=C(C)C(=O)Nc2cc(O)c(N=CCN(C)C)c(c2O)C[C@@H](C)C[C@H](OC)[C@H](O)[C@@H](C)/C=C(\C)[C@@H]1OC(=O)NCCN(C)C [(2-Dimethylamino-ethyl)-carbamic acid (4E,6Z)-(13S,14S,17R,19S)-19-(2-dimethylamino-ethylamino)-13-(S)-hydroxy-8,14-dimethoxy-4,12,16-trimethyl-10-(R)-methyl-3,20,22-trioxo-2-aza-bicyclo[16.3.1]docosa-1(21),4,6,10,18-pentaen-9-yl ester] | > 100

More lines, now with the values ahead:

Kd [µM] | Structure (SMILES)
> 100 | CO[C@H]1C=CC=C(C)C(=O)Nc2cc(O)c(N=CCN(C)C)c(c2O)C[C@@H](C)C[C@H](OC)[C@H](O)[C@@H](C)/C=C(\C)[C@@H]1OC(=O)NN [Hydrazinecarboxylic acid (4E,6Z)-(13S,14S,17R,19S)-19-(2-dimethylamino-ethylamino)-13-(S)-hydroxy-8,14-dimethoxy-4,12,16-trimethyl-10-(R)-methyl-3,20,22-trioxo-2-aza-bicyclo[16.3.1]docosa-1(21),4,6,10,18-pentaen-9-yl ester]
> 100 | CO[C@H]1C=CC=C(C)C(=O)Nc2cc(O)c(N=CCF)c(c2O)C[C@@H](C)C[C@H](OC)[C@H](O)[C@@H](C)/C=C(\C)[C@@H]1OC(=O)NO [Geldanamycin derivative]
> 100 | CNC(=O)O[C@H]1/C(C)=C/[C@H](C)[C@@H](O)[C@@H](OC)C[C@H](C)Cc2c(O)c(cc(O)c2N=CCN(C)C)NC(=O)C(C)=CC=C[C@@H]1OC [Methyl-carbamic acid (4E,6Z)-(13S,14S,17R,19S)-19-(2-dimethylamino-ethylamino)-13-(S)-hydroxy-8,14-dimethoxy-4,12,16-trimethyl-10-(R)-methyl-3,20,22-trioxo-2-aza-bicyclo[16.3.1]docosa-1(21),4,6,10,18-pentaen-9-yl ester]
> 100 | CO[C@H]1C=CC=C(C)C(=O)Nc2cc(O)c(N=CCF)c(c2O)C[C@@H](C)C[C@H](OC)[C@H](O)[C@@H](C)/C=C(\C)[C@@H]1OC(=O)NN [Hydrazinecarboxylic acid (4E,6Z)-(13S,14S,17R,19S)-19-(2-fluoro-ethylamino)-13-(S)-hydroxy-8,14-dimethoxy-4,12,16-trimethyl-10-(R)-methyl-3,20,22-trioxo-2-aza-bicyclo[16.3.1]docosa-1(21),4,6,10,18-pentaen-9-yl ester]
> 100 | CO[C@H]1C=CC=C(C)C(=O)Nc2cc(O)c(N3CCC3)c(c2O)C=C(C)C[C@H](OC)[C@H](O)[C@@H](C)/C=C(\C)[C@@H]1OC(=O)NN [Hydrazinecarboxylic acid (4E,6Z)-(13S,14S,17R,19S)-19-azetidin-1-yl-13-(S)-hydroxy-8,14-dimethoxy-4,12,16-trimethyl-10-(R)-methyl-3,20,22-trioxo-2-aza-bicyclo[16.3.1]docosa-1(21),4,6,10,18-pentaen-9-yl ester]
> 100 | CONC(=O)O[C@H]1/C(C)=C/[C@H](C)[C@@H](O)[C@@H](OC)C[C@H](C)Cc2c(O)c(cc(O)c2N=CCN(C)C)NC(=O)C(C)=CC=C[C@@H]1OC [Geldanamycin derivative]
> 100 | CO[C@H]1C=CC=C(C)C(=O)Nc2cc(O)c(N=CCN(C)C)c(c2O)C[C@@H](C)C[C@H](OC)[C@H](O)[C@@H](C)/C=C(\C)[C@@H]1OC(=O)N(C)N [N-Methyl-hydrazinecarboxylic acid (4E,6Z)-(13S,14S,17R,19S)-19-(2-dimethylamino-ethylamino)-13-(S)-hydroxy-8,14-dimethoxy-4,12,16-trimethyl-10-(R)-methyl-3,20,22-trioxo-2-aza-bicyclo[16.3.1]docosa-1(21),4,6,10,18-pentaen-9-yl ester]
